Values belong to the molecule of their own block, whether it stands above or below them. Ends that are not written are not given here.
Tests used:
myeloma and lymphoma = conditions: in clinical trials for myeloma and lymphoma; ref [9]; cited from earlier work
Nedd8 E1 = conditions: ref [8]; cited from earlier work
Ube1 [1] = target: T1, Ube1 (Homo sapiens, UniProt P22314); test: Competitive inhibition of UB transfer to Ube1; type: biochemical
T1 sequence (P22314 1-1058): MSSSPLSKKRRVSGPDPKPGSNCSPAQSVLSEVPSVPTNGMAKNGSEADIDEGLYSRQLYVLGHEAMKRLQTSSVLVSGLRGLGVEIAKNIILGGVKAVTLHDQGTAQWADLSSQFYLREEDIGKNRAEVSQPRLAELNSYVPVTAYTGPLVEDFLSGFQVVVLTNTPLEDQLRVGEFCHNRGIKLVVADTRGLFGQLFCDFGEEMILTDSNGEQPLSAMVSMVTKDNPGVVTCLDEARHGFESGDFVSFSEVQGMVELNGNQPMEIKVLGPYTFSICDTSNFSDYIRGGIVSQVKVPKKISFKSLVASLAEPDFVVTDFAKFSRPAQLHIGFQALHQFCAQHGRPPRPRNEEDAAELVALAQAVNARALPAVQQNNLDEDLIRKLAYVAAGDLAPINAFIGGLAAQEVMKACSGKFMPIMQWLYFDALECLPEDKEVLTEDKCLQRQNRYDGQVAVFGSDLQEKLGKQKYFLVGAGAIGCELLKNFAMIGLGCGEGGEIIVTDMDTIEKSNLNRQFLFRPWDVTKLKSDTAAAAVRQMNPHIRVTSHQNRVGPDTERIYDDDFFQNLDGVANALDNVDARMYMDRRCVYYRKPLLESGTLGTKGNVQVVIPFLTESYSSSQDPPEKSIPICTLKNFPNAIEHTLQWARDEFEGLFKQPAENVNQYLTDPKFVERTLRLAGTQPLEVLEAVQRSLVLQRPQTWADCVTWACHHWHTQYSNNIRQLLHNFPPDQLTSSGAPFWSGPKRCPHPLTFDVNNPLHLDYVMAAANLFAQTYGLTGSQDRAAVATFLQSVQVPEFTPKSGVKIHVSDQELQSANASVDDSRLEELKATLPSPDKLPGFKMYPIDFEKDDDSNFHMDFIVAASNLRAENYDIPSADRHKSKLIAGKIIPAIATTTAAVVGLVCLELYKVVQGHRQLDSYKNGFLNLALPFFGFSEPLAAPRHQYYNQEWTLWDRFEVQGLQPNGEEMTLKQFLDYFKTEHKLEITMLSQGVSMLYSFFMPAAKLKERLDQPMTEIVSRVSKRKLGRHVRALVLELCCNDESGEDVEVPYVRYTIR
Outline: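 Increasing concentrations of test peptide were incubated with 1 µM UB and reacted with Ube1 (E1). UB~E1 thioester conjugate formed in each reaction was measured by Western blot.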

Ube1 [2] = target: T1, Ube1; test: ATP-PPi exchange kinetics catalyzed by Ube1; type: biochemical
[3] = substrate: CC(C)[C@H](N)C(=O)N[C@@H](CCC(N)=O)C(=O)N[C@@H](CCCNC(=N)N)C(=O)N[C@@H](Cc1ccc(O)cc1)C(=O)N[C@@H](Cc1c[nH]c2ccccc12)C(=O)NCC(=O)NCC(=O)O; test: ATP-PPi exchange kinetics catalyzed by Ube1; type: biochemical, human; conditions: other: ATP-PPi exchange catalyzed by Ube1
[4] = substrate: CC(C)[C@H](N)C(=O)N[C@@H](Cc1c[nH]c2ccccc12)C(=O)N[C@@H](CCCNC(=N)N)C(=O)N[C@@H](Cc1ccccc1)C(=O)N[C@@H](Cc1c[nH]cn1)C(=O)NCC(=O)NCC(=O)O; test: ATP-PPi exchange kinetics catalyzed by Ube1; type: biochemical, human; conditions: other: ATP-PPi exchange catalyzed by Ube1

Molecule: NS(=O)(=O)OC[C@@H]1C[C@@H](n2ccc3c(N[C@H]4CCc5ccccc54)ncnc32)C[C@@H]1O [MLN4924]
anticancer activities (myeloma and lymphoma): promising anticancer activities
inhibition of Nedd8 E1 (Nedd8 E1): potent inhibitor of the Nedd8 E1

Molecule: VLRLRGG [P1]
inhibition of UB loading on E1 (Ube1 [1]; at a concentration as high as 1 mM, 1 µM UB, Western blot): cannot significantly inhibit UB loading on E1
kcat/K1/2 (Ube1 [2]; ATP-PPi exchange catalyzed by Ube1): 1.28 M⁻¹ s⁻¹
saturation of Ube1 (Ube1 [2]; at a concentration as high as 500 µM in the ATP-PPi exchange reaction): could not saturate Ube1

B1: Ube1 (Homo sapiens) (protein)
chain: T1 sequence (P22314 1-1058)
kcat [3]: 0.162 ± 0.0233 s⁻¹
kcat/Km [3]: 383 M⁻¹ s⁻¹
kcat [4]: 0.0583 ± 0.01 s⁻¹
kcat/Km [4]: 167 M⁻¹ s⁻¹

Continued, values first:

IC50 (Ube1 [1]): 172 µM
Molecule: VQRYWGG [P3]

IC50 (Ube1 [1]): 266 µM
Molecule: VWRFHGG [P2]

IC50 (Ube1 [1]): 220 µM
Molecule: VYRFYGG [P4]
